Consider eleven compounds from ChEMBL document CHEMBL2406910, “Structures and potential antitumor activity of sesterterpenes from the marine sponge Hyrtios communis” (J Nat Prod, 2013).

Some results are limits rather than exact numbers.

For one experiment, the system named is T47D. The experiment in a line: Antiproliferative activity against human T47D cells after 48 hrs by SRB assay. Format: functional, cell-based. In outline: (§1)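 Human breast tumor T47D and MDA-MB-231 cells (ATCC) were treated with compounds for 48 h, and proliferation/viability was measured. […] Cycloheximide and rotenone served as positive controls.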
On the technique in general: In SRB staining, fixed cells bind dye roughly in proportion to their protein.

Experiment [1] is described as follows: Inhibition of hypoxia-induced HIF-1 activation in human T47D cells by luciferase reporter gene assay. Format: cell-based. In outline: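 T47D cells carrying the reporter were incubated under hypoxia (1% O2) for 16 h while exposed to a range of compound concentrations. […] Cycloheximide and rotenone served as positive controls.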
The next experiment relates to MDA-MB-231. The experiment in a line: Antiproliferative activity against human MDA-MB-231 cells after 48 hrs by SRB assay. Format: functional, cell-based. Conditions: MDA-MB-231, 48 h. In outline: as §1

In the case of `CC1=C(CC/C(C)=C/CC/C(C)=C/CCC2=CC(=O)OC2O)C(C)(C)CCC1` (configuration not stated) [LUFFARIELLOLIDE], the half-maximal inhibitory concentration (IC50) turned out to be 5.1 µM with T47D, 3.6 µM in experiment [1] and 4.5 µM in the experiment with MDA-MB-231.
For `CC1=C(CC/C(C)=C/CC/C(C)=C/CCC2=CC(=O)OC2O)C(C)(C)C(=O)CC1` (configuration not stated), the results for the IC50 (with T47D; in experiment [1]; in the experiment on MDA-MB-231) were above 10 µM, 6.2 µM and above 10 µM, respectively.
Consider `CC(=O)CCCC(C)(C)C(=O)CC/C(C)=C/CC/C(C)=C/CCC1=CC(=O)OC1O` (configuration not stated), for which the IC50 in the experiment on T47D and in the experiment with MDA-MB-231 was above 10 µM each time.
For the compound `C=C(CCC1=C(C)CCCC1(C)C)C(O)CC/C(C)=C/CCC1=CC(=O)OC1O` (configuration not stated), the figures for the concentration for half-maximal inhibition (IC50) (in the experiment on T47D; in experiment [1]; in the experiment with MDA-MB-231) were above 10 µM, 7.1 µM and above 10 µM, respectively.
With `C=C1CCCC(C)(C)C1(O)CC/C(C)=C/CC/C(C)=C/CCC1=CC(=O)OC1O` (configuration not stated), the IC50 in the experiment with T47D and with MDA-MB-231 was above 10 µM throughout.
On to `CC1=C(CC/C(C)=C/CC/C(C)=C/CCC2=CC(=O)OC2O)C(C)(C)CCC1=O` (configuration not stated) [ACANTHOLIDE B], for which the IC50 with T47D and in the experiment with MDA-MB-231 was above 10 µM throughout.
Turning to `CC1=C(CC/C(C)=C/CC/C(C)=C/C[C@@H](O)C2=CC(=O)OC2)C(C)(C)CCC1`, the IC50 with T47D and in the experiment on MDA-MB-231 was above 10 µM throughout.
As for `CC1=C(CC/C(C)=C/CC/C(C)=C/CCC2=CC(=O)OC2O)C(C)(C)CCC1O` (configuration not stated), the IC50 with T47D and in the experiment on MDA-MB-231 was above 10 µM throughout.
For the compound `CC(=O)O[C@H](C/C=C(\C)CC/C=C(\C)CCC1=C(C)CCC(=O)C1(C)C)C1=CC(=O)OC1`, the IC50 was above 10 µM in the experiment on T47D, 3.5 µM in experiment [1] and above 10 µM in the experiment with MDA-MB-231.
As for `CC1=C(CCC(C)(O)/C=C/C/C(C)=C/CCC2=CC(=O)OC2O)C(C)(C)CCC1` (configuration not stated), the IC50 with T47D and in the experiment on MDA-MB-231 was above 10 µM each time.
Regarding `CC1=C(CC/C(C)=C/CC/C(C)=C/C[C@@H](O)C2=CC(=O)OC2)C(C)(C)C(=O)CC1`, the results for the IC50 (in the experiment with T47D; in experiment [1]; in the experiment with MDA-MB-231) were above 10 µM, 3.2 µM and above 10 µM, respectively.

As a reminder, the IC50 is the concentration at which inhibition is half-maximal. Read a low IC50 as greater potency in that assay.
